pIC50: −log10 of the molar value. Active and inactive are the calls of the source. The rule behind the calls is not given here.
Tests used:
[1] = molecular target: T1, L-lactate dehydrogenase A chain (Homo sapiens, UniProt P00338); assay: Inhibition of recombinant human LDHA using sodium pyruvate as substrate preincubated for 5 mins followed by diaphorase/resazurin addition and measured after 20 mins by fluorescence based assay
[2] = molecular target: T1, L-lactate dehydrogenase A chain; assay: Inhibition of LDHA in human A673 cells assessed as decrease in lactate production incubated for 2 hrs by lactate oxidase-coupled fluorescence based assay; type: cell-based
A673 = assay: Cytotoxicity against human A673 cells assessed as reduction in cell viability after 48 hrs by CellTiter-Glo assay; type: functional, cell-based; settings: A673, 48 h
[3] = molecular target: T1, L-lactate dehydrogenase A chain; assay: Inhibition of LDHA in human MIA PaCa-2 cells assessed as decrease in lactate production incubated for 2 hrs by lactate oxidase-coupled fluorescence based assay; type: cell-based
MIA PaCa-2 = assay: Cytotoxicity against human MIA PaCa-2 cells assessed as reduction in cell viability after 48 hrs by CellTiter-Glo assay; type: functional, cell-based; settings: MIA PaCa-2, 48 h
[4] = molecular target: T1, L-lactate dehydrogenase A chain; assay: Inhibition of GS[HiBiT]GS-tagged LDHA (unknown origin) expressed in HEK-293T cells measured after 1 hr by […]; type: cell-based
Outline: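 HEK293T cells were transiently transfected for 24 h with CMV-driven LDHA carrying a C-terminal GS[HiBiT]GS tag, then reseeded at 2500 cells/well in DPBS with Ca/Mg and 1 g/L glucose. […] Cells were lysed with NP40, and 11S (100 nM final) plus furimazine was added.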

[5] = molecular target: L-lactate dehydrogenase B chain (Homo sapiens) (UniProt P07195); assay: Inhibition of recombinant human LDHB using sodium pyruvate as substrate preincubated for 5 mins followed by diaphorase/resazurin addition and measured after 20 mins by fluorescence based assay
Sus scrofa = species: Sus scrofa; assay: Inhibition of porcine heart MDH using malic acid as substrate preincubated for 10 mins followed by substrate addition and measured after 5 mins by resazurin based fluorescence based assay; settings: time 15.0 min

L-lactate dehydrogenase B chain (Homo sapiens), sequence (P07195 2-334 limits assumed): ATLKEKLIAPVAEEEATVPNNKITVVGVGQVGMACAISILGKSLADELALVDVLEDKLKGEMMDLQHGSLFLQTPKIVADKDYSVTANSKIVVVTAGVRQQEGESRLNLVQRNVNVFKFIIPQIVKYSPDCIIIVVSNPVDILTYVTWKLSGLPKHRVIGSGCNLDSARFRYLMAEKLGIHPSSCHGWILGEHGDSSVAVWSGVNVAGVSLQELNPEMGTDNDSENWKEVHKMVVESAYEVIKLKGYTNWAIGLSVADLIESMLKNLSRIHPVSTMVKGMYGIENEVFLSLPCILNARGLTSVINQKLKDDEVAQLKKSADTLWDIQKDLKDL

Structure (SMILES) | pIC50 [1] | pIC50 [2] | pIC50 [3] | pIC50 [4] | inhibition [5] | inhibition (Sus scrofa) | pIC50 (A673) | pIC50 (MIA PaCa-2)
NS(=O)(=O)c1ccc(Cc2c(-c3cccc(-c4ccccc4)c3)nn(-c3nc(C(=O)O)cs3)c2CC2CC2(F)F)cc1 (stereo not drawn) | 7.60 | 5.85 | 5.76 | 6.30 | Active | inactive | 5.33 | 4.97
Cc1ccc(/C=C/c2cccc(-c3nn(-c4nc(C(=O)O)cs4)c(CC4CC4)c3Cc3ccc(S(N)(=O)=O)c(F)c3)c2)s1 | 7.28 | 6.45 | 6.48 | 6.80 | Active | inactive | 6.34 | 6.33
CC#Cc1cc(-c2nn(-c3nc(C(=O)O)cs3)c(CC3CC3)c2Cc2ccc(S(N)(=O)=O)c(F)c2)ccc1F | 7.96 | 6.30 | 6.35 | 6.92 | Active | inactive | 6.48 | 6.49
NS(=O)(=O)c1ccc(Cc2c(-c3ccc(F)c(-c4ccccc4)c3)nn(-c3nc(C(=O)O)cs3)c2CC2CC2)cc1F | 7.64 | 6.33 | 6.23 | 6.85 | Active | inactive | 5.87 | 5.47
NS(=O)(=O)c1ccc(Cc2c(-c3cccc(C#Cc4ccc(Cl)s4)c3)nn(-c3nc(C(=O)O)cs3)c2CC2CC2)cc1F | 6.78 | 6.66 | 6.39 | 6.95 | Active | inactive | 6.34 | 6.25
Cc1nc(C#Cc2cccc(-c3nn(-c4nc(C(=O)O)cs4)c(CCC4CC4)c3Cc3ccc(S(N)(=O)=O)c(F)c3)c2)cs1 | 7.62 | 6.52 | 6.60 | 7.05 | Active | inactive | 6.66 | 6.66
CC(C)CC#Cc1cc(-c2nn(-c3nc(C(=O)O)cs3)c(CC3CC3)c2Cc2ccc(S(N)(=O)=O)c(F)c2)ccc1F | 7.27 | 6.55 | 6.31 | 7.05 | Active | inactive | 6.03 | 6.04

Compounds with a higher pIC50 [1], results first:

pIC50 [1] | pIC50 [2] | pIC50 [3] | pIC50 [4] | inhibition [5] | inhibition (Sus scrofa) | Structure (SMILES) | pIC50 (A673) | pIC50 (MIA PaCa-2)
8.10 | 6.11 | 6.28 | 6.92 | Active | inactive | COCC#Cc1cc(-c2nn(-c3nc(C(=O)O)cs3)c(CC3CC3)c2Cc2ccc(S(N)(=O)=O)c(F)c2)ccc1F | 5.91 | 5.96
8.52 | 5.61 | 5.78 | 6.24 | Active | inactive | NS(=O)(=O)c1ccc(Cc2c(-c3ccc(F)c(C#CCCO)c3)nn(-c3nc(C(=O)O)cs3)c2CC2CC2)cc1F | 5.75 | 5.88
8.05 | 6.03 | 6.03 | 6.75 | Active | inactive | NS(=O)(=O)c1ccc(Cc2c(-c3ccc(F)c(C#CCC4CCCO4)c3)nn(-c3nc(C(=O)O)cs3)c2CC2CC2)cc1F (stereo not drawn) | 5.86 | 5.91
8.05 | 5.80 | 5.94 | 6.72 | Active | inactive | Cn1cc(C#Cc2cc(-c3nn(-c4nc(C(=O)O)cs4)c(CC4CC4)c3Cc3ccc(S(N)(=O)=O)c(F)c3)ccc2F)cn1 | 6.23 | 6.21

Reference: ChEMBL document CHEMBL4665801, “Pyrazole-Based Lactate Dehydrogenase Inhibitors with Optimized Cell Activity and Pharmacokinetic Properties” (J Med Chem, 2020)
